Measurements published in ChEMBL document CHEMBL1128262, “New steroidal antiinflammatory antedrugs: steroidal [16 alpha,17 alpha-d]-3'-carbethoxyisoxazolines” (1995).

Assays:
[1] = system: Rattus norvegicus; assay: The antiinflammatory activity was evaluated as %inhibition of croton oil induced ear edema in the right ear of rat; assay type: functional
Summary of the method: (§1)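 Male Sprague-Dawley rats. Right ears dosed topically (acetone/DMSO vehicle, 25 µL) once daily for 5 days, with 5% croton oil applied 30 min after each dose. Left ears received vehicle plus croton oil to reflect systemic effect. Micrometer ear thickness read 5 h after croton oil. % inhibition computed against controls; ANOVA with Bonferroni test.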

[2] = system: Rattus norvegicus; assay: The thymus weight change of rats after administration of the compound; assay type: functional
Summary of the method: (§2)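 Male Sprague-Dawley rats given 5-day once-daily topical steroid to right ears in acetone/DMSO, with croton oil to both ears. Afterward, body weight change, thymus weight change and plasma corticosterone (ng/mL) were recorded against controls. Five or six samples per group, mean ± SEM; ANOVA with Bonferroni post hoc test.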

[3] = system: Rattus norvegicus; assay: The antiinflammatory activity was evaluated as %inhibition of croton oil induced ear edema in the left ear of rat; assay type: functional; summary of the method: as §1
[4] = system: Rattus norvegicus; assay: The plasma corticosterone (ng/ml) concentration was measured in rats after compound administration; assay type: functional, organism-based; summary of the method: as §2
[5] = system: Rattus norvegicus; assay: The body weight change of rats after administration of the compound; assay type: functional; summary of the method: as §2
[6] = system: Rattus norvegicus; assay: The antiinflammatory activity was evaluated as %inhibition of croton oil induced ear edema in the left ear of rat at the dose of 101(nmol/ear); assay type: functional; summary of the method: as §1
[7] = system: Rattus norvegicus; assay: The antiinflammatory activity was evaluated as %inhibition of croton oil induced ear edema in the right ear of rat at the dose of 101(nmol/ear); assay type: functional; summary of the method: as §1
[8] = system: Rattus norvegicus; assay: The antiinflammatory activity was evaluated as %inhibition of croton oil induced ear edema in the right ear of rat At the dose of 135(nmol/ear); assay type: functional; summary of the method: as §1
[9] = system: Rattus norvegicus; assay: The antiinflammatory activity was evaluated as %inhibition of croton oil induced ear edema in the left ear of rat At the dose of 135(nmol/ear); assay type: functional; summary of the method: as §1
[10] = system: Rattus norvegicus; assay: The %inhibition of compound for croton oil -induced ear edema was measured in rats at 0.01 mg/ear; assay type: functional
Summary of the method: (§3)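 Male Sprague-Dawley rats; initial ear thickness measured with spring-loaded micrometer. Single topical dose of steroid in 25 µL acetone/DMSO applied to ear surfaces, then 5% croton oil 30 min later. Ear thickness remeasured 5 h later at peak inflammation. % inhibition computed against vehicle-treated controls; five animals per group.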

[11] = system: Rattus norvegicus; assay: The %inhibition of compound for croton oil -induced ear edema was measured in rats at 0.03 mg/ear; assay type: functional; summary of the method: as §3
[12] = system: Rattus norvegicus; assay: The %inhibition of compound for croton oil -induced ear edema was measured in rats at 0.1 mg/ear; assay type: functional; summary of the method: as §3

SMILES | Inhibition [1] | Thymus weight [2] | Inhibition [3] | Plasma corticosterone [4] | Body weight change [5] | Inhibition [6] | Inhibition [7] | Inhibition [8] | Inhibition [9] | Inhibition [10] | Inhibition [11] | Inhibition [12]
C[C@]12C=CC(=O)C=C1CC[C@@H]1[C@@H]2[C@@H](O)C[C@@]2(C)[C@H]1CC[C@]2(O)C(=O)CO [PREDNISOLONE] | 66.7% | 369 mg | 49.6% | 31.8 ng/mL | 22.8 g |  |  |  |  |  |  | 
CCOC(=O)C1=NO[C@]2(C(=O)COC(C)=O)[C@H]1CC1C3CCC4=CC(=O)C=C[C@]4(C)[C@@]3(F)[C@@H](O)C[C@@]12C (stereo partly specified) |  | 625 mg |  | 134 ng/mL | 38 g | 8.9% | 51.2% |  |  |  |  | 
CCOC(=O)C1=NO[C@]2(C(=O)CO)[C@H]1CC1C3CCC4=CC(=O)C=C[C@]4(C)[C@@]3(F)[C@@H](O)C[C@@]12C (stereo partly specified) |  | 562 mg |  | 48.6 ng/mL | 36 g |  |  | 56.9% | 24.4% |  |  | 
CCOC(=O)C1=NO[C@]2(C(=O)COC(C)=O)[C@H]1CC1C3CCC4=CC(=O)C=C[C@]4(C)[C@H]3[C@@H](O)C[C@@]12C (stereo partly specified) |  |  |  |  |  |  |  |  |  | 14.9% | 21.4% | 35.7%
CCOC(=O)C1=NO[C@]2(C(=O)CO)[C@H]1CC1C3CCC4=CC(=O)C=C[C@]4(C)[C@H]3[C@@H](O)C[C@@]12C (stereo partly specified) |  |  |  |  |  |  |  |  |  | 31.3% | 44% | 44%
